Experimental data as given in ChEMBL document CHEMBL1765047, “Synthesis and in vivo evaluation of (S)-6-(4-fluorophenoxy)-3-((1-[11C]methylpiperidin-3-yl)methyl)-2-o-tolylquinazolin-4(3H)-one, a potential PET tracer for growth hormone secretagogue receptor (GHSR)” (Bioorg Med Chem, 2011).
Activity calls are given as the source filed them. No cut-off for these calls is given here.

Columns and labels:
[1] = biological target: Growth hormone secretagogue receptor type 1 (Homo sapiens, UniProt Q92847); assay: Inhibition of [125I]Ghrelin binding to human Ghrelin receptor expressed in CHO-K1 cells after 60 mins by liquid scintillation spectrometry; assay type: cell-based
How it was run: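 Membranes from CHO-K1 cells stably expressing human GHSR, prepared in modified HEPES pH 7.4. 0.25 mg membrane incubated with 0.03 nM [125I]human ghrelin for 60 min at 25°C; nonspecific binding with […]. Filter-bound radioactivity counted by liquid scintillation. Duplicates at multiple concentrations; one-site competition fit for IC50, Ki by Cheng-Prusoff.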

[2] = biological target: Growth hormone secretagogue receptor type 1 (Mus musculus) (UniProt Q99P50); assay: Binding affinity to mouse Ghrelin receptor in mouse hypothalamus after 90 mins in presence of receptor antagonist (S)-6-(4-Fluorophenoxy)-3-(piperidin-3-ylmethyl)-2-o-tolylquinazolin-4(3H)-one; details: tested as the 11C-labelled form
Growth hormone secretagogue receptor type 1 (Mus musculus), sequence (Q99P50 whole entry, looked up): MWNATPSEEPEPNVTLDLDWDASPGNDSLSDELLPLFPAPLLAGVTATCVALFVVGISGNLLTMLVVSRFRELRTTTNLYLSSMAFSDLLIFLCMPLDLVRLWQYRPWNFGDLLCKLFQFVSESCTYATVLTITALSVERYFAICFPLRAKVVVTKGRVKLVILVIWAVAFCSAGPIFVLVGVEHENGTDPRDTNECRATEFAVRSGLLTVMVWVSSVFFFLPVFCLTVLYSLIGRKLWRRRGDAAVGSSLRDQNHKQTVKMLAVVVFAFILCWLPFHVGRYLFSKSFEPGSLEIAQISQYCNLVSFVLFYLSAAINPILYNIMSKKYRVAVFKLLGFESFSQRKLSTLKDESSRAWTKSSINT

Growth hormone secretagogue receptor type 1, sequence (Q92847 whole entry): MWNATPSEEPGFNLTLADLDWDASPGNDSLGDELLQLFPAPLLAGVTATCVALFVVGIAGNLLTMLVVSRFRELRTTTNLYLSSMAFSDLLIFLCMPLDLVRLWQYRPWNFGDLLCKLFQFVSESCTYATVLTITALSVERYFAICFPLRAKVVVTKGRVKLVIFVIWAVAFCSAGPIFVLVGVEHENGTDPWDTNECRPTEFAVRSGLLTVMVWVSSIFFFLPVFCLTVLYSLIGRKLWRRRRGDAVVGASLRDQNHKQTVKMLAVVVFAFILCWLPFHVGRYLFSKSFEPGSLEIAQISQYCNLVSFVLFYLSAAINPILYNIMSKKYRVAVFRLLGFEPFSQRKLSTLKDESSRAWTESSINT

With `Cc1ccccc1-c1nc2ccc(Oc3ccc(F)cc3)cc2c(=O)n1C[C@H]1CCCN(C)C1` the Ki [1] was 22 nM and the Activity [2] was “Active”.
